Experiments:
[1] = Cytotoxicity against human HOP62 cells assessed as cell growth at 10 uM after 48 hrs by SRB assay relative to control; assay type: functional; conditions: HOP-62, 48 h, read-out: Activity
[2] = Cytotoxicity against human HCC827 cells assessed as decrease in cell viability after 72 hrs by MTT assay; assay type: functional, cell-based; conditions: HCC827, 72 h
Method in brief: (§1)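 Cells kept in RPMI 1640 with 10% FBS at 37 °C, 5% CO2, passaged every 2-3 days; seeded at 5,000-7,000 cells/well and left 24 h. Compounds dissolved in 1% DMSO, diluted in fresh medium to 1, 4, 16 and 32 µM, added in sextuplicate; 72 h exposure. MTT added for 3-4 h, medium removed, DMSO added for 15 min at 37 °C, OD read at 540 nm.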

[3] = Cytotoxicity against human NCI-H1975 cells assessed as decrease in cell viability after 72 hrs by MTT assay; assay type: functional, cell-based; conditions: NCI-H1975, 72 h; method in brief: as §1
[4] = Cytotoxicity against human EKVX cells assessed as cell growth at 10 uM after 48 hrs by SRB assay relative to control; assay type: functional; conditions: read-out: Activity
[5] = Cytotoxicity against human NCI-H226 cells assessed as cell growth at 10 uM after 48 hrs by SRB assay relative to control; assay type: functional; conditions: NCI-H226, 48 h, read-out: Activity
[6] = Cytotoxicity against human A549 cells assessed as cell growth at 10 uM after 48 hrs by SRB assay relative to control; assay type: functional; conditions: A549, 48 h, read-out: Activity
[7] = Aqueous solubility of the compound; assay type: physicochemical
[8] = Cytotoxicity against human HOP92 cells assessed as cell growth at 10 uM after 48 hrs by SRB assay relative to control; assay type: functional; conditions: HOP-92, 48 h, read-out: Activity
[9] = Cytotoxicity against human NCI-H322M cells assessed as cell growth at 10 uM after 48 hrs by SRB assay relative to control; assay type: functional; conditions: read-out: Activity
[10] = Cytotoxicity against human NCI-H460 cells assessed as decrease in cell viability after 72 hrs by MTT assay; assay type: functional, cell-based; conditions: NCI-H460, 72 h; method in brief: as §1
[11] = Cytotoxicity against human A549 cells assessed as decrease in cell viability after 72 hrs by MTT assay; assay type: functional, cell-based; conditions: A549, 72 h; method in brief: as §1
[12] = Cytotoxicity against human NCI-H460 cells assessed as cell growth at 10 uM after 48 hrs by SRB assay relative to control; assay type: functional; conditions: NCI-H460, 48 h, read-out: Activity
[13] = Cytotoxicity against human NCI-H522 cells assessed as cell growth at 10 uM after 48 hrs by SRB assay relative to control; assay type: functional; conditions: NCI-H522, 48 h, read-out: Activity
[14] = Cytotoxicity against human NCI-H23 cells assessed as cell growth at 10 uM after 48 hrs by SRB assay relative to control; assay type: functional; conditions: NCI-H23, 48 h, read-out: Activity
[15] = Growth inhibition of human NCI-H322M cells after 48 hrs by SRB assay; assay type: functional
[16] = Growth inhibition of human NCI-H460 cells after 48 hrs by SRB assay; assay type: functional; conditions: NCI-H460, 48 h
[17] = Growth inhibition of human NCI-H23 cells after 48 hrs by SRB assay; assay type: functional; conditions: NCI-H23, 48 h
[18] = Growth inhibition of human NCI-H226 cells after 48 hrs by SRB assay; assay type: functional; conditions: NCI-H226, 48 h
[19] = Growth inhibition of human HOP62 cells after 48 hrs by SRB assay; assay type: functional; conditions: HOP-62, 48 h
[20] = Growth inhibition of human A549 cells after 48 hrs by SRB assay; assay type: functional; conditions: A549, 48 h
[21] = Growth inhibition of human EKVX cells after 48 hrs by SRB assay; assay type: functional
[22] = Growth inhibition of human HOP92 cells after 48 hrs by SRB assay; assay type: functional; conditions: HOP-92, 48 h
[23] = Growth inhibition of human NCI-H522 cells after 48 hrs by SRB assay; assay type: functional; conditions: NCI-H522, 48 h
[24] = read-out: LC50 (the source's name)

## COC(=O)c1cc2c(cc1C(=O)OC)[n+](Cc1ccc3ccccc3c1)cn2Cc1ccc2ccccc2c1.[Br-]
[1]
  growth at 10 µM: 78.8%
[2]
  IC50: 20000 nM
[3]
  IC50: 15000 nM
[4]
  growth at 10 µM: 94.3%
[5]
  growth at 10 µM: 77.7%
[6]
  growth at 10 µM: 92.2%
[7]
  solubility: < 500 µg/mL
[8]
  growth at 10 µM: 84.7%
[9]
  growth at 10 µM: 90.6%
[10]
  IC50: 26000 nM
[11]
  IC50: 23000 nM
[12]
  growth at 10 µM: 94.5%
[13]
  growth at 10 µM: 77.3%
[14]
  growth at 10 µM: 93.2%

## Cc1n(Cc2ccc3ccccc3n2)c2ccccc2[n+]1Cc1ccc2ccccc2n1.[Cl-]
[1]
  growth at 10 µM: 82.7%
[2]
  IC50: 7000 nM
[3]
  IC50: 2000 nM
[4]
  growth at 10 µM: 102%
[5]
  growth at 10 µM: 89.6%
[6]
  growth at 10 µM: 87.9%
[7]
  solubility: 1100 µg/mL
[8]
  growth at 10 µM: 52%
[9]
  growth at 10 µM: 94.9%
[10]
  IC50: 3000 nM
[11]
  IC50: 9000 nM
[12]
  growth at 10 µM: 95.8%
[13]
  growth at 10 µM: 56.6%
[14]
  growth at 10 µM: 75.8%

## OCCCc1n(Cc2ccc3ccccc3n2)c2ccccc2[n+]1Cc1ccc2ccccc2n1.[Cl-]
[1]
  growth at 10 µM: 87.5%
[2]
  IC50: 17000 nM
[3]
  IC50: 7000 nM
[4]
  growth at 10 µM: 97.8%
[5]
  growth at 10 µM: 79.8%
[6]
  growth at 10 µM: 93.2%
[7]
  solubility: < 500 µg/mL
[8]
  growth at 10 µM: 47.9%
[9]
  growth at 10 µM: 91.7%
[10]
  IC50: 11000 nM
[11]
  IC50: 25000 nM
[12]
  growth at 10 µM: 91.8%
[13]
  growth at 10 µM: 60%
[14]
  growth at 10 µM: 75%

## COC(=O)CCc1n(Cc2ccc3ccccc3c2)c2ccccc2[n+]1Cc1ccc2ccccc2c1.[Br-]
[1]
  growth at 10 µM: 19%
[2]
  IC50: 4000 nM
[3]
  IC50: 2000 nM
[4]
  growth at 10 µM: 42.1%
[5]
  growth at 10 µM: 17.7%
[6]
  growth at 10 µM: 38.3%
[7]
  solubility: < 500 µg/mL
[8]
  growth at 10 µM: -34.4%
[9]
  growth at 10 µM: 36.6%
[10]
  IC50: 4000 nM
[11]
  IC50: 8000 nM
[12]
  growth at 10 µM: 6.29%
[13]
  growth at 10 µM: -29.4%
[14]
  growth at 10 µM: -7.39%

## CCc1n(Cc2ccc3ccccc3c2)c2ccccc2[n+]1Cc1ccc2ccccc2c1.[Br-]
[1]
  growth at 10 µM: 81.3%
[2]
  IC50: 4000 nM
[3]
  IC50: < 1000 nM
[4]
  growth at 10 µM: 76.7%
[5]
  growth at 10 µM: 64.9%
[6]
  growth at 10 µM: 74.2%
[7]
  solubility: < 500 µg/mL
[8]
  growth at 10 µM: 21.9%
[9]
  growth at 10 µM: 90.7%
[10]
  IC50: 3000 nM
[11]
  IC50: 3000 nM
[12]
  growth at 10 µM: 53.6%
[13]
  growth at 10 µM: 12.1%
[14]
  growth at 10 µM: 28.8%

## CCCCCCCc1n(Cc2ccc3ccccc3c2)c2ccccc2[n+]1Cc1ccc2ccccc2c1.[Br-]
[1]
  growth at 10 µM: -70.6%
[2]
  IC50: < 1000 nM
[3]
  IC50: < 1000 nM
[4]
  growth at 10 µM: -73.5%
[5]
  growth at 10 µM: -70.8%
[6]
  growth at 10 µM: -77.5%
[7]
  solubility: < 500 µg/mL
[8]
  growth at 10 µM: -84.4%
[9]
  growth at 10 µM: -86%
[10]
  IC50: < 1000 nM
[11]
  IC50: < 1000 nM
[12]
  growth at 10 µM: -73%
[13]
  growth at 10 µM: -81.1%
[14]
  growth at 10 µM: -76.9%

## S=c1n(Cc2ccc3ccccc3c2)c2ccccc2n1Cc1ccc2ccccc2c1
[1]
  growth at 10 µM: 81.9%
[2]
  IC50: > 30000 nM
[3]
  IC50: > 30000 nM
[4]
  growth at 10 µM: 93.1%
[5]
  growth at 10 µM: 73.5%
[6]
  growth at 10 µM: 87.6%
[7]
  solubility: < 500 µg/mL
[8]
  growth at 10 µM: 83.4%
[9]
  growth at 10 µM: 92.6%
[10]
  IC50: > 30000 nM
[11]
  IC50: > 30000 nM
[12]
  growth at 10 µM: 69.8%
[13]
  growth at 10 µM: 88.2%
[14]
  growth at 10 µM: 93.1%

## Cc1cc2c(cc1C)[n+](Cc1ccc3ccccc3n1)cn2Cc1ccc2ccccc2n1.[Cl-]
[15]
  GI50: 1370 nM
  TGI: 8620 nM
[15]; [24]
  CC50: 30500 nM
[1]
  growth at 10 µM: 4.38%
[2]
  IC50: 3000 nM
[3]
  IC50: < 1000 nM
[4]
  growth at 10 µM: 39.6%
[16]
  GI50: 630 nM
  LC50: 6200 nM
  TGI: 2210 nM
[5]
  growth at 10 µM: 9.61%
[6]
  growth at 10 µM: 30.4%
[7]
  solubility: 1400 µg/mL
[8]
  growth at 10 µM: -27.3%
[9]
  growth at 10 µM: 36%
[17]
  GI50: 736 nM
  LC50: 29600 nM
  TGI: 3530 nM
[10]
  IC50: 2000 nM
[18]
  GI50: 1590 nM
  LC50: > 100000 nM
  TGI: 4010 nM
[19]
  GI50: 1270 nM
  TGI: 3130 nM
[19]; [24]
  CC50: 7720 nM
[11]
  IC50: 4000 nM
[20]
  GI50: 2830 nM
  LC50: 63500 nM
  TGI: 13000 nM
[21]
  GI50: 2290 nM
  LC50: 66000 nM
  TGI: 11100 nM
[12]
  growth at 10 µM: 0.34%
[22]
  GI50: 484 nM
  LC50: 5220 nM
  TGI: 2000 nM
[14]
  growth at 10 µM: 1.58%
[23]
  GI50: 704 nM
  TGI: 2470 nM
[23]; [24]
  CC50: 6890 nM

## Cc1cc2c(cc1C)[n+](Cc1ccc3ccccc3c1)cn2Cc1ccc2ccccc2c1.[Br-]
[15]
  GI50: 1140 nM
  TGI: 2420 nM
[1]
  growth at 10 µM: -73%
[2]
  IC50: 2000 nM
[3]
  IC50: 2000 nM
[4]
  growth at 10 µM: -64.3%
[16]
  GI50: 662 nM
[5]
  growth at 10 µM: -25.5%
[6]
  growth at 10 µM: -71.3%
[7]
  solubility: < 500 µg/mL
[8]
  growth at 10 µM: -80.8%
[9]
  growth at 10 µM: -8.28%
[17]
  GI50: 872 nM
  TGI: 2280 nM
[10]
  IC50: 2000 nM
[18]
  GI50: 1390 nM
  TGI: 3420 nM
[19]
  GI50: 1030 nM
  TGI: 2470 nM
[11]
  IC50: 3000 nM
[20]
  GI50: 1420 nM
  TGI: 2950 nM
[21]
  GI50: 1370 nM
  TGI: 2880 nM
[12]
  growth at 10 µM: -76.8%
[22]
  GI50: 587 nM
  TGI: 2530 nM
[14]
  growth at 10 µM: -71.8%
[23]
  GI50: 1250 nM
  TGI: 2990 nM

Source: ChEMBL document CHEMBL3868630, “Synthesis, anti-proliferative activity, SAR study, and preliminary in vivo toxicity study of substituted N,N'-bis(arylmethyl)benzimidazolium salts against a panel of non-small cell lung cancer cell lines” (Bioorg Med Chem, 2017)
